Activity calls are given as the source filed them. The rule behind the calls is not given here.
Columns and labels:
Format in all cases: functional
[1] = biological target: T1, Transcriptional activator protein LuxR (Aliivibrio fischeri) (UniProt P12746); assay: Agonist activity at Vibrio fischeri LuxR assessed as activation of quorum sensing activation mediated bioluminescence
T1 sequence (whole entry): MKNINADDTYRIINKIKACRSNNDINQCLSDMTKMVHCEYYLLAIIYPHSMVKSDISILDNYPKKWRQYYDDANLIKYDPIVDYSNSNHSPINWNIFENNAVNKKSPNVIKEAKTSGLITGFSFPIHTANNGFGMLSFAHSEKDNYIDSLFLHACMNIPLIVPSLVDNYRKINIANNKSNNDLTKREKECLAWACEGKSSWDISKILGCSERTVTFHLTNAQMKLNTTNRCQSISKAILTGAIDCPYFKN

[2] = biological target: T2, Transcriptional activator protein LuxR (Aliivibrio fischeri, UniProt P12746); assay: Antagonist activity at Vibrio fischeri LuxR assessed as inhibition of 3-oxo-C6-HSL-induced quorum sensing activation mediated bioluminescence
T2 sequence (P12746 whole entry): T1 sequence (whole entry)
Summary of the method: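 Bioluminescence induced with 200 nM 3-oxo-C6-HSL, with test compounds added. IC50 is the concentration that halves the induced light intensity. Values are means of three experiments with standard deviation.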

[3] = tested on: Aliivibrio fischeri; assay: Antimicrobial activity against Vibrio fischeri incubated overnight at 37 degC by disc diffusion assay
Summary of the method: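 Disk diffusion susceptibility assay following CLSI guidelines, with a kanamycin control disk. Compounds were tested at 20 μM, 200 μM, 2 mM and 20 mM. Inhibition zones were measured after overnight incubation at 37 °C, and the MIC was taken from these tested levels.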

Row | Activity [1] | IC50 ([2]; read-out: IC50) | IC50 [2] | SMILES | MIC [3]
1 | inactive | 11 µM |  | CCCCCCCCCCCCn1cc[n+](C2CCCC2)c1 | 
2 | inactive | 6.1 µM |  | CCCCCCCCCCCCn1cc[n+](C(c2ccccc2)c2ccccc2)c1 | 200 µM
3 | inactive | 153 µM |  | CCCCCCn1cc[n+](C(c2ccccc2)c2ccccc2)c1 | 
4 | inactive | 5.8 µM |  | CCCCCCCCCCn1cc[n+](C(c2ccc(Cl)cc2)c2ccc(Cl)cc2)c1 | 
5 | inactive | 5.3 µM |  | CCCCCCCCCCCCCCCCn1cc[n+](C2CCCC2)c1 | 
6 | inactive | 5.2 µM |  | CCCCCCCCCCCCCCn1cc[n+](C(c2ccccc2)c2ccccc2)c1 | 
7 | inactive | 14.7 µM |  | CCCCCCCCCCCCCCCCn1cc[n+](C2c3ccccc3-c3ccccc32)c1 | 
8 | inactive | 75 µM |  | CCCCCCCCCCCCCCn1cc[n+](C(c2ccc(Cl)cc2)c2ccc(Cl)cc2)c1 | 
9 | inactive | 4 µM |  | CCCCCCCCCCn1cc[n+](C2c3ccccc3-c3ccccc32)c1 | 
10 | inactive | 6.2 µM |  | CCCCCCCCCCCCn1cc[n+](C(c2ccc(Cl)cc2)c2ccc(Cl)cc2)c1 | 
11 | inactive | 52 µM |  | CCCCCCn1cc[n+](C(c2ccc(Cl)cc2Cl)c2ccc(Cl)cc2Cl)c1 | 
12 | inactive | 4.9 µM |  | CCCCCCCCCCn1cc[n+](C(c2ccc(Cl)cc2Cl)c2ccc(Cl)cc2Cl)c1 | 
13 | inactive |  | Not Active | CCCCn1cc[n+](C(c2ccccc2)c2ccccc2)c1.[Br-] | 
14 | inactive | 8.9 µM |  | CCCCCCCCn1cc[n+](C(c2ccc(Cl)cc2Cl)c2ccc(Cl)cc2Cl)c1 | 
15 | inactive | 35 µM |  | CCCCCCCCn1cc[n+](C2c3ccccc3-c3ccccc32)c1 | 
16 | inactive | 6.5 µM |  | CCCCCCCCCCCCn1cc[n+](C(c2ccc(Cl)cc2Cl)c2ccc(Cl)cc2Cl)c1 | 
17 | inactive | 18 µM |  | CCCCCCCCCCn1cc[n+](C(c2ccccc2)c2ccccc2)c1 | 
18 | inactive | 3.4 µM |  | CCCCCCCCCCCCCCn1cc[n+](C2CCCC2)c1 | 200 µM
19 | inactive |  | Not Active | CCCCCCCCCCCCCCCCCCn1cc[n+](C(c2ccc(Cl)cc2Cl)c2ccc(Cl)cc2Cl)c1.[Br-] | 
20 | inactive | 9.8 µM |  | CCCCCCCCn1cc[n+](C(c2ccc(Cl)cc2)c2ccc(Cl)cc2)c1 | 
21 | inactive | 33 µM |  | CCCCCCCCCCn1cc[n+](C2CCCC2)c1 | 
22 | inactive | 86 µM |  | CCCCCCCCCCCCCCCCCCn1cc[n+](C2CCCC2)c1 | 
23 | inactive |  | Not Active | CCCCCCCCCCCCCCCCCCn1cc[n+](C(c2ccc(Cl)cc2)c2ccc(Cl)cc2)c1.[Br-] | 
24 | inactive | 76 µM |  | CCCCCCCCn1cc[n+](C(c2ccccc2)c2ccccc2)c1 | 
25 | inactive | 7.3 µM |  | CCCCCCCCCCCCCCCCn1cc[n+](C(c2ccccc2)c2ccccc2)c1 | 
26 | inactive | 63 µM |  | CCCCCCn1cc[n+](C(c2ccc(Cl)cc2)c2ccc(Cl)cc2)c1 | 
27 | inactive | 68 µM |  | CCCCCCCCn1cc[n+](C2CCCC2)c1 | 
28 | inactive | 1.4 µM |  | CCCCCCCCCCCCn1cc[n+](C2c3ccccc3-c3ccccc32)c1 | 200 µM
29 | inactive |  | Not Active | CCCCCCCCCCCCCCn1cc[n+](C(c2ccc(Cl)cc2Cl)c2ccc(Cl)cc2Cl)c1.[Br-] | 
30 | inactive | 2.7 µM |  | CCCCCCCCCCCCCCn1cc[n+](C2c3ccccc3-c3ccccc32)c1 | 
